Data set [1] concerns Plasmodium berghei. The experiment in a line: Antiparasitic activity against Plasmodium berghei ANKA infected in Laca mouse assessed as reduction in CD4+ cell level in brain at 10 mg/kg, po administered for 4 days measured on day 10 and 21 by flow cytometry. The format is functional, organism-based. On the technique in general: A flow cytometer gives signals particle by particle.

Data set [2] deals with Plasmodium berghei. Description: Antiparasitic activity against Plasmodium berghei ANKA infected in Laca mouse assessed as increase in Treg cell level in brain at 10 mg/kg, po administered for 4 days measured on day 10 by flow cytometry. Type of data set: functional, organism-based.
Data set [3] concerns Plasmodium berghei. The experiment in a line: Antiparasitic activity against Plasmodium berghei ANKA infected in Laca mouse assessed as reduction in parasitemia at 10 mg/kg, po administered for 4 days measured up to day 15 by Giemsa-staining based assay. Type of data set: functional, organism-based.
Data set [4] has as its system Plasmodium berghei. Description: Antiparasitic activity against Plasmodium berghei ANKA infected in Laca mouse assessed as increase in serum IL-10 level at 10 mg/kg, po administered for 4 days measured on day 10 by sandwich ELISA. Type of data set: functional, organism-based.
The test system of data set [5] is Plasmodium berghei. Description: Antiparasitic activity against Plasmodium berghei ANKA infected in Laca mouse assessed as parasitemia at 10 mg/kg, po administered for 4 days measured on day 17 by Giemsa-staining based assay. Type of data set: functional.
Data set [6] can be described thus: Toxicity in Laca mouse infected with Plasmodium berghei ANKA assessed as death at 10 mg/kg, po administered for 4 days measured on day 21. Particulars: in vivo, 96 h. Type of data set: organism-based. In short, it runs like this: (§1)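 Groups of 6 mice, infected i.p. on D0 with 1x10⁶ P. berghei ANKA parasitized RBCs. Chloroquine 10 mg/kg given orally in 0.2 mL/mouse daily D0–D3. Infected PBS-dosed and uninfected controls were included. Mice were followed for survival, with parasitemia checked on Giemsa-stained thin blood smears of individual mice.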

For data set [7], the system named is Plasmodium berghei. Description: Antiparasitic activity against Plasmodium berghei ANKA infected in Laca mouse assessed as reduction in CD3+ cell level in brain at 10 mg/kg, po administered for 4 days measured on day 10 by flow cytometry. The format is functional, organism-based.
Data set [8] deals with Plasmodium berghei. The experiment in a line: Antiparasitic activity against Plasmodium berghei ANKA infected in Laca mouse assessed as increase in serum IL-27 level at 10 mg/kg, po administered for 4 days measured on day 10 by sandwich ELISA. Type of data set: functional, organism-based.
Data set [9] concerns Plasmodium berghei. The experiment in a line: Antiparasitic activity against Plasmodium berghei ANKA infected in Laca mouse assessed as increase in CD3+ cell level in spleen at 10 mg/kg, po administered for 4 days measured on day 10 by flow cytometry. The format is functional, organism-based.
Data set [10] relates to Plasmodium berghei. The experiment in a line: Antimalarial activity against Plasmodium berghei ANKA infected in Swiss albino mouse assessed as reduction in parasitemia at 25 mg/kg, po for 4 days dosed 2 hrs post infection and measured 5 days post infection by Giemsa staining based Peter's 4 day test. The format is functional. Also noted: scale not given: the % may be the effect or the level left.

Data set [11] relates to Plasmodium berghei. Description: Antiparasitic activity against Plasmodium berghei ANKA infected in Laca mouse assessed as increase in serum IL-12 level at 10 mg/kg, po administered for 4 days measured on day 10 by sandwich ELISA. The format is functional, organism-based. (In an ELISA, binding on a coated surface is turned into a signal by an enzyme label.)
Data set [12] concerns Plasmodium berghei. The experiment in a line: Antiparasitic activity against Plasmodium berghei ANKA infected in Swiss albino mouse assessed as reduction in parasitemia at 10 mg/kg, po by Peter's 4 day test. Also noted: scale not given: the % may be the effect or the level left. Type of data set: functional.
The subject of data set [13] is Plasmodium berghei. Description: Antiparasitic activity against Plasmodium berghei ANKA infected in Laca mouse assessed as reduction in CD8+ cell level in brain at 10 mg/kg, po administered for 4 days measured on day 10 by flow cytometry. The format is functional, organism-based.
Data set [14] has as its system Plasmodium berghei. Description: Antiparasitic activity against Plasmodium berghei ANKA infected in Laca mouse assessed as parasitemia at 10 mg/kg, po administered for 4 days measured on day 21 by Giemsa-staining based assay. The format is functional.
Data set [15] deals with Plasmodium berghei. The experiment in a line: Antiparasitic activity against Plasmodium berghei ANKA infected in Laca mouse assessed as decrease in serum TNFalpha level at 10 mg/kg, po administered for 4 days measured on day 10 by sandwich ELISA. Type of data set: functional, organism-based.
The nature of data set [16]: Toxicity in Laca mouse infected with Plasmodium berghei ANKA assessed as death at 10 mg/kg, po administered for 4 days measured after 21 days. As to conditions: in vivo, 504 h. The format is organism-based. In short, it runs like this:
as §1

Data set [17] deals with Plasmodium berghei. Description: Antiparasitic activity against Plasmodium berghei ANKA infected in Laca mouse assessed as increase in IFN-gamma level in serum at 10 mg/kg, po administered for 4 days measured on day 10 by sandwich ELISA.

The values that follow come from ChEMBL document CHEMBL4316616, “Efficacy of TLR7 agonistic imidazoquinoline as immunochemotherapeutic agent against P. Berghei ANKA infected rodent host” (Bioorg Med Chem Lett, 2019).

SMILES strings stand for the structures. The source made the active and inactive calls. The rule behind the calls is not given here.

For the compound `CCN(CC)CCCC(C)Nc1ccnc2cc(Cl)ccc12` (configuration not stated) [CHLOROQUINE], the outcome with Plasmodium berghei [1], in the data set on Plasmodium berghei [2], with Plasmodium berghei [3], in the data set on Plasmodium berghei [4], in the data set with Plasmodium berghei [7] and in the data set with Plasmodium berghei [8] was Active. Further, the outcome in the data set with Plasmodium berghei [9], with Plasmodium berghei [11], in the data set with Plasmodium berghei [13], in the data set with Plasmodium berghei [15] and in the data set with Plasmodium berghei [17] was Active. Besides, the Activity in the data set with Plasmodium berghei [5] is given as 5.99%; in data set [6], “Toxic”; in the data set on Plasmodium berghei [10], 89.04%; in the data set with Plasmodium berghei [12], 58.3%; with Plasmodium berghei [14], 10.76%; in data set [16] it was “Toxic”.
